Experimental data pooled from the literature.
pIC50: −log10 of the molar value. In brackets after ≈: the same amount, converted by molar mass.
Organism: Escherichia coli

O=C(O)c1cn(C2CC2)c2cc(N3CCNCC3)c(F)cc2c1=O has an inhibition zone of 17 mm (microbial growth, disc diffusion; 100 µg/mL, 24 h).
The MBC of COc1c(C)c(OS(=O)(=O)c2ccc3ccccc3c2)c(C)c(OS(=O)(=O)c2ccc3ccccc3c2)c1C(=O)/C=C/c1ccccc1 is reported as over 5000 µg/mL (microbial killing, broth dilution; ATCC25922).
The MIC of CC(C)Oc1c(NC(=O)c2ccc(NC(=O)[C@H](CC(N)=O)NC(=O)c3ccc(NC(=O)c4ccc(C#N)cc4)cc3)cc2)ccc(C(=O)N[C@@H]2CONC2=O)c1O is reported as over 64 µg/mL (microbial growth; DSM1116).
COc1ccc(-n2cc(COc3cc(C(C)C)ccc3C)nn2)cc1 gave an IC50 of 320 µg/mL (microbial growth, broth dilution; ATCC25922).
For COc1c(C)c(OC(C)=O)c(C)c(OC(C)=O)c1C(=O)/C=C/c1ccccc1, the MBC was over 5000 µg/mL (microbial killing, broth dilution; ATCC25922).
The inhibition zone of CC1(C)S[C@@H]2[C@H](NC(=O)[C@H](N)c3ccccc3)C(=O)N2[C@H]1C(=O)O is reported as 14 mm (microbial growth, well diffusion; BW25113; 200 µM).
O=C(Cc1ccccc1)Sc1cccccc1=O has an MIC80 of 19.8 µM (≈ 5.08 µg/mL) (microbial growth, broth dilution; ATCC35218).
For O=C(O)c1cn(C2CC2)c2cc(N3CCNCC3)c(F)cc2c1=O, the inhibition zone was 28.5 mm (microbial growth; SG458; 1000 µg/mL).
With Cc1ccc2nc(-c3ccc(F)cc3)[nH]c2c1 the MIC was 64 µg/mL (≈ 283 µM) (microbial growth, broth dilution; ATCC25922).
CCCCS(=O)(=O)Oc1cccc2cccnc12 has an IC50 of 194 µg/mL (microbial growth, broth dilution; ATCC25922).
COc1cc(C=CC(=O)CC(c2ccc(N(C)C)cc2)n2ccnc2)ccc1O (stereo not drawn) has an inhibition zone of 8 mm (microbial growth, disc diffusion; ATCC25922; 250 µg/mL).
CC1(C)SC2C(NC(=O)C(NC(=O)C3=C(O)C4CCCN4C3=O)c3ccccc3)C(=O)N2C1C(=O)O (stereo not drawn) gave an inhibition zone of 11 mm (microbial growth, well diffusion; BW25113; 200 µM).
With Cc1c(NC(=O)CC2=NC(=O)CS2)c(=O)n(-c2ccccc2)n1C the MBC was 0.5 µg/mL (≈ 1.45 µM) (microbial killing, broth dilution).
With Cc1ccc2nc(-c3ccc([N+](=O)[O-])cc3)n(Cc3ccccc3)c2c1 the MIC was 64 µg/mL (≈ 186 µM) (microbial growth, broth dilution; ATCC25922).
With COc1cc(C=Cc2cc(-c3ccccc3)nc(O)n2)ccc1O the inhibition zone was 19.7 mm (microbial growth, disc diffusion; ATCC25922; 500 µg/mL).
With N=C(N)c1ccc(OCCSCCOc2ccc(C(=N)N)cc2)cc1 the MIC was over 200 µg/mL (microbial growth, broth dilution; BW25113).
O=C(N[C@H](CO)[C@H](O)c1ccc([N+](=O)[O-])cc1)C(Cl)Cl has an MIC90 of 3.9 µg/mL (≈ 12.1 µM) (microbial growth; ATCC 8739, ATCC8739).
The inhibition zone of CC(C)CC1NC(=O)C(C(=O)NC(C(=O)NC2C(=O)N3C2SC(C)(C)C3C(=O)O)c2ccccc2)=C1O (stereo not drawn) is reported as 9 mm (microbial growth, well diffusion; BW25113; 200 µM).
The IC50 of Clc1ccc(-n2cc(COc3cccc4cccnc34)nn2)cc1 is reported as 470 µg/mL (microbial growth, broth dilution; ATCC25922).
CCCCCCCCCCCCCC(O)CC(O)CO (stereo not drawn) has an IC50 of over 200 µg/mL (microbial growth, broth dilution; ATCC35218).
With N=C(N)c1ccccc1OCc1cccc(COc2ccccc2C(=N)N)c1 the MIC was over 200 µg/mL (microbial growth; BW25113).
With CCCC(=O)Oc1c(C)c(O)c(C(=O)/C=C/c2ccccc2)c(OC)c1C the MBC was over 5000 µg/mL (microbial killing, broth dilution; ATCC25922).
For COc1ccc(-c2nc3ccccc3n2Cc2ccccc2)cc1OC, the MIC was 64 µg/mL (≈ 186 µM) (microbial growth, broth dilution; ATCC25922).
The MIC of CC(C)Oc1c(NC(=O)c2ccc(NC(=O)[C@H](CC(N)=O)NC(=O)c3ccc(NC(=O)c4ccc(C(F)(F)F)cc4)cc3)cc2)ccc(C(=O)Nc2ccc(C(=O)O)cc2)c1O is reported as 0.5 µg/mL (≈ 0.585 µM) (microbial growth; DSM1116).
For O=C(Sc1cccccc1=O)c1ccccc1C(F)(F)F, the MIC80 was 19.8 µM (≈ 6.14 µg/mL) (microbial growth, broth dilution; ATCC35218).
CCCc1ccsc1-c1ccc(O)c(O)c1 has a pIC50 of 4.81 (microbial growth; AS19; 10 h).
For Clc1ccc(-c2nc3ccccc3n2Cc2ccccc2)cc1, the MIC was 128 µg/mL (≈ 401 µM) (microbial growth, broth dilution; ATCC25922).
The IC50 of Cc1ccc(C(C)C)cc1OCc1cn(-c2ccc(Cl)cc2)nn1 is reported as 655 µg/mL (microbial growth, broth dilution; ATCC25922).
With COc1ccc(-c2nc3ccc(C)cc3[nH]2)cc1OC the MIC was 64 µg/mL (≈ 239 µM) (microbial growth, broth dilution; ATCC25922).
With CC(C)Oc1c(NC(=O)c2ccc(NC(=O)[C@H](CC(N)=O)NC(=O)c3ccc(NC(=O)C(C)Oc4ccc(C#N)cc4)cc3)cc2)ccc(C(=O)Nc2ccc(C(=O)O)cc2)c1O (stereo partly drawn) the MIC was 0.06 µg/mL (≈ 0.0701 µM) (microbial growth; DSM1116).
For Cc1ccc(-n2cc(COC3=CC(=O)c4ccccc4C3=O)nn2)cc1, the IC50 was 224 µg/mL (microbial growth, broth dilution; ATCC25922).
COc1cc(C=CC(=O)CC(c2ccc([N+](=O)[O-])cc2)n2ccnc2)ccc1O (stereo not drawn) has an inhibition zone of 7.67 mm (microbial growth, disc diffusion; ATCC25922; 250 µg/mL).
O=S(=O)(Oc1cccc2cccnc12)c1cccs1 has an IC50 of 165 µg/mL (microbial growth, broth dilution; ATCC25922).
N=C(N)c1ccccc1OCc1ccc(COc2ccccc2C(=N)N)cc1 gave an MIC of over 200 µg/mL (microbial growth; BW25113).
With COc1ccc(-n2cc(COC3=CC(=O)c4ccccc4C3=O)nn2)cc1 the IC50 was 314 µg/mL (microbial growth, broth dilution; ATCC25922).
For CC(C)Oc1c(NC(=O)c2ccc(NC(=O)[C@H](CC(N)=O)NC(=O)c3ccc(-c4nn[nH]c4-c4ccc(C#N)cc4)cc3)cc2)ccc(C(=O)Nc2ccc(C(=O)O)cc2)c1O, the MIC was over 64 µg/mL (microbial growth; DSM1116).
O=C(N/N=C/c1ccc([N+](=O)[O-])o1)c1ccc(O)cc1 has an MIC90 of 0.98 µg/mL (≈ 3.56 µM) (microbial growth; ATCC35218).
For N=C(N)c1cccc(OCc2ccc(COc3cccc(C(=N)N)c3)cc2)c1, the MIC was over 200 µg/mL (microbial growth, broth dilution; W3110).
The pIC50 of Oc1ccc(-c2ccsc2)cc1O is reported as 4.52 (microbial growth; AS19; 10 h).
The MIC of N=C(N)c1ccccc1OCCCCCOc1ccccc1C(=N)N is reported as over 200 µg/mL (microbial growth; BW25113).
With Cc1ccc(S(=O)(=O)Oc2cccc3cccnc23)cc1 the IC50 was 133 µg/mL (microbial growth, broth dilution; ATCC25922).
O=c1cccccc1SSc1cccccc1=O gave an MIC80 of 19.8 µM (≈ 5.43 µg/mL) (microbial growth, broth dilution; ATCC35218).
For N=C(N)c1ccc(OCc2ccc3ccc(COc4ccc(C(=N)N)cc4)cc3c2)cc1, the MIC was over 200 µg/mL (microbial growth; BW25113; 20 h).
COc1c(C)c(OCc2ccccc2)c(C)c(O)c1C(=O)/C=C/c1ccccc1 gave an MBC of over 5000 µg/mL (microbial killing, broth dilution; ATCC25922).
COc1c(N2C[C@@H]3CCCN[C@@H]3C2)c(F)cc2c(=O)c(C(=O)O)cn(C3CC3)c12 has an MIC90 of 0.06 µg/mL (≈ 0.149 µM) (microbial growth; ATCC 8739, ATCC8739).
